V-ATPase pH: regulators of yeast V-ATPase proton pumping, primary screen, pHLuorin cytosolic pH fluorescence; S. cerevisiae; response, % at 10 µM; 0.37% of 350,000 active; in the data active = response mostly above about 7.3%, no sharp cut-off; inactive = mostly below about 5.4%; also: actives read high
GalR3 antagonist: GalR3 antagonists in HEK293 cells, primary screen, cell-based, fluorescence readout; HEK293 GalR3-CNG cAMP membrane potential fluorescence; galR3 body fused to GalR1 C-terminus; Galanin receptor type 3 (Homo sapiens), O60755; 0.44% of 360,000 active; inhibition, % at 3 µM;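 active = inhibition above the screen-wide average plus 3 SD, cut at about 13% in these data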;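 also: forskolin and galanin both at EC90 stimulate the cells; cAMP rise reported by CNG channel membrane potential dye signal; 0% = forskolin plus galanin with DMSO and 100% = forskolin alone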
Target sequence (O60755 1-299 limits assumed): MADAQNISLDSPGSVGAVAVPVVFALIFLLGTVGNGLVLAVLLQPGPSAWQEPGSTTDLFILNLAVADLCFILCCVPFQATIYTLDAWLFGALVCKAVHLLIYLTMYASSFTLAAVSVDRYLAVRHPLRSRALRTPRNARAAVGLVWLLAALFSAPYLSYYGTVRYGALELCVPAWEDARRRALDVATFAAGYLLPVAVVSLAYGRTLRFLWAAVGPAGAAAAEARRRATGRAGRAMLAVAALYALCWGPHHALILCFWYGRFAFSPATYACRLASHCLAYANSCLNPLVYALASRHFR
Env fusion inh: inhibitors of HIV-1 Env-driven cell-cell fusion, primary screen, HeLa-JRFL effector, CEM21 target cells, luciferase; inhibition, % at 12.3 µM; 1.1% of 360,000 active;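 active = mean replicate inhibition score of at least 50 and every replicate individually at or above 50; inconclusive = only one of the two criteria met; inactive = mean below 50 and not all replicates reaching 50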;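 also: 0% = plate neutral controls and 100% = maraviroc near 300 nM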
NR2E3 ag-1: NR2E3 agonists in two-hybrid cells, primary screen, cell-based, luminescence, CHO-S, Gal4-NCOR/VP16-NR2E3. inhibition of corepressor binding, % at 3.98 µM. Photoreceptor-specific nuclear receptor (Homo sapiens), Q9Y5X4. 0.35% of 360,000 active. luciferase;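 active = inhibition above the mean of all tested compounds plus 3 SD, cut at about 70% in these data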;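 also: 0% = DMSO with NR2E3 transfected cells and 100% = cells lacking NR2E3 construct; higher means lower luciferase signal from less NR2E3 corepressor binding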
Target sequence (Q9Y5X4 whole entry, looked up, the tested form may be a part): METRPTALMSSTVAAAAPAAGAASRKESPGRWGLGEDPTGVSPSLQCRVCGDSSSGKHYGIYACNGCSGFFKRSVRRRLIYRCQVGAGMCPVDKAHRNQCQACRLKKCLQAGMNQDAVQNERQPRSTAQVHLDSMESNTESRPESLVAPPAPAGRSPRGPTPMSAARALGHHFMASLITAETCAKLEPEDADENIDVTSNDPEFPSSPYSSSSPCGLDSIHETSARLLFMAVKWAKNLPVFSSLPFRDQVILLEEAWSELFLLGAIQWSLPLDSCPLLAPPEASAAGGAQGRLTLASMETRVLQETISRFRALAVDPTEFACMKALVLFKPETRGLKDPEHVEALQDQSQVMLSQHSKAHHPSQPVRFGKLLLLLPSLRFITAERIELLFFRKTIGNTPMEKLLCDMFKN
GAA850 FXN act: FXN promoter activators, primary screen, cell-based, luciferase luminescence, HEK293 lucGAA850 | HEK293 lucGAA850 FXN promoter luciferase reporter, 24 h; percent of 10 µM SAHA response | activation, % at 6 µM | 0.56% of 360,000 active;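 active = activation above the average of all compounds screened plus 3 SD, cutoff fixed separately per campaign, cut at about 7.5% in these data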;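 also: 0% = DMSO wells and 100% = 10 µM SAHA wells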
NR2E3 ag-2: inhibitors of NR2E3-RetCOR corepressor binding, primary screen, NR2E3 agonist project, biochemical, TR-FRET, GST-NR2E3, biotin-RetCOR | Photoreceptor-specific nuclear receptor (Homo sapiens), Q9Y5X4 | 1536-well | inhibition of corepressor binding, % at 4.78 µM | 0.12% of 320,000 active;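 active = percent inhibition above the cutoff of mean plus 3 SD of all tested compounds, set per screening campaign, cut at about 20% in these data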;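 also: 0% = DMSO wells and 100% = biotin wells as full block of FRET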
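Material: NR2E3–RetCOR corepressor complex | Quantity: 1.35 nM GST-tagged NR2E3 final | Schedule: 5 h at 4 °C | Replication: Singlicate compound wells | Reagent: RetCOR corepressor, biotinylated, 7 nM | Controls: Biotin wells as high control, 0.6% DMSO wells as low control | Signal: TR-FRET, Eu(K)-anti-GST donor, streptavidin-D2 acceptor, ex 340, em 617/671 nm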
NR2E3 ag confirm: NR2E3 agonist confirmation in cells, cell-based, luminescence, CHO-S two-hybrid; shares compounds with NR2E3 ag-1; CHO-S mammalian two-hybrid NR2E3-NCOR, luciferase luminescence; inhibition, % at 3.98 µM; 51% of 2,300 active;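 active = average inhibition above a cutoff equal to the mean inhibition of all tested compounds plus one SD, cut at about 70% in these data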;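 also: 0% = DMSO in NR2E3 cells and 100% = DMSO in cells lacking NR2E3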
VP16 counter: GAL4-VP16 reporter modulators, confirmation, counter-screen for NR2E3 agonist project, cell-based, luminescence, CHO-S, high throughput. 29% of 2,300 active. CHO-S GAL4-VP16 luciferase reporter. inhibition, % at 3.98 µM. shares compounds with NR2E3 ag-1;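 active = mean inhibition above a cutoff equal to the average over all tested compounds plus one standard deviation, cut at about 70% in these data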;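 also: luciferase from a UAS reporter driven by GAL4-VP16 transactivation; 0% = DMSO with VP16-transfected cells and 100% = DMSO with cells lacking VP16; higher means less reporter light so more repression of VP16 activity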
GalR3 antag conf: GalR3 antagonist hit confirmation, cell-based, fluorescence, triplicate | shares compounds with GalR3 antagonist | HEK293 GalR3 CNG cAMP biosensor, membrane potential fluorescence; galR3 fused to GalR1 carboxy tail; challenged with forskolin and galanin at EC90 | inhibition, % at 3 µM | 59% of 1,600 active | AID 652245, 2013;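 active = inhibition above the primary screen's cutoff, the mean inhibition of all screened compounds plus 3 SD, cut at about 13% in these data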;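 also: 0% = forskolin plus galanin and 100% = forskolin alone with DMSO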
HEK-CNG parental: nonspecific cAMP agonists in parental HEK-CNG cells, counter-screen for GalR3 antagonist project, cell-based, fluorescence, high throughput; 10% of 1,600 active; activation, % at 3 µM; HEK293-CNG parental cells, cAMP membrane potential fluorescence; normalised: DMSO wells 0%, forskolin wells 100%; shares compounds with GalR3 antagonist; in the data active = activation above about 1.3%
Active calls of the source: *; ? = inconclusive; nt = not tested or not shown; [ ] = remark or other dose. Rows were chosen to be rich in hits. Some 2.2% of all compounds tested hit in one or more screens of this group.

SMILES	V-ATPase pH	GalR3 antagonist	Env fusion inh	NR2E3 ag-1	GAA850 FXN act	NR2E3 ag-2	NR2E3 ag confirm	VP16 counter	GalR3 antag conf	HEK-CNG parental
COc1ccccc1CNC(=O)C[C@@H]1C=C[C@H](NC(C)=O)[C@@H](CO)O1	nt	nt	-1[16.7 µM]	nt	nt	nt	nt	nt	nt	nt
COc1ccc(OC)c(C2C3=C(COC3=O)Nc3cc4c(cc32)OCO4)c1 (stereo not given)	-2	28*	-63	59	2	0	7	18	23*	1.4*
C[C@@H]1CN([C@H](C)CO)C(=O)c2cc(NC(=O)CCCN(C)C)ccc2O[C@H]1CN(C)S(C)(=O)=O	nt	nt	-15[16.7 µM]	nt	nt	nt	nt	nt	nt	nt
O=C(NC(Nc1nc2ccc([N+](=O)[O-])cc2s1)(C(F)(F)F)C(F)(F)F)c1cccnc1	3	52*	123*	101*	-12	0	98*	89*	85*	1
Cc1cc(CN(C)C(=O)c2cc(COc3ccc4ncccc4c3)on2)on1	0	37*	-15	48	-2	0	73*	63	69*	0
Cc1ccc(S(=O)(=O)NCC2CCC(C(=O)NCCCOC(C)C)CC2)cc1 (stereo not given)	nt	nt	nt	nt	nt	3	nt	nt	nt	nt
c1ccc(CCNc2nc(-c3ccccn3)nc3ccccc23)cc1	1	-3	25	103*	-6	0	100*	85*	nt	nt
Cn1c(NCc2ccccc2)nc2cc(-c3ccccc3)sc2c1=O	nt	-8	3	-13	0	nt	nt	nt	nt	nt
CC(C)(C)c1nc[nH]c(=O)c1Br	1	2	nt	-3	0	0	nt	nt	nt	nt
Cc1csc2ncnc(NCCc3ccccn3)c12	-5	97*	21	71*	0	3	90*	77*	84*	0
CN(C)S(=O)(=O)Oc1cccc(C(=O)Nc2ccc(Cl)cc2)c1	-3	28*	-25	60	-1	1	30	7	51*	-1
CCc1ccc(OC)c(S(=O)(=O)Nc2ccc(Cc3ccncc3)cc2)c1	-2	46*	5	99*	0	-1	86*	74*	8	0
Cc1cc(C(=O)COC(=O)c2ccc(O)cc2O)c(C)n1-c1ccc(OC(F)F)cc1	-1	-2	nt	55	0	nt	3	25	nt	nt
Cc1nc2ccccc2cc1OCc1ccc(Cl)cc1	-3	94*	27	78*	-1	2	92*	73*	94*	1
O=C(N[C@H]1CC[C@H](CCNC(=O)C2CCOCC2)O[C@@H]1CO)c1ccncc1	nt	nt	-5[16.7 µM]	nt	nt	nt	nt	nt	nt	nt
CCn1ncc(/C=C/C(=O)Nc2c(C)nn(Cc3ccc(Cl)cc3Cl)c2C)c1C	-1	-6	18	50	-2	-3	32	40	nt	nt
CCCNC(=O)C[C@H]1CC[C@H]2[C@H](COc3ccc(NC(=O)Nc4ccccc4)cc3C(=O)N2C)O1	nt	nt	10[16.7 µM]	nt	nt	nt	nt	nt	nt	nt
CCC(O)C1CCN(C(=O)c2cc(COc3ccc4ncccc4c3)on2)CC1 (stereo not given)	2	101*	35	78*	-5	3	96*	85*	91*	0
CCSc1nsc(NC(=O)Nc2cccc(F)c2)n1	-1	69*	20	93*	-8	3	99*	84*	28*	-1
COc1ccc(CCN2C(=O)CSC2=Nc2ccc(C(C)C)cc2)cc1OC	0	84*	24	49	-2	2	83*	75*	96*	0
CN(Cc1ccc(OC(F)F)cc1)C(=O)c1cccc(S(=O)(=O)N2CCN(Cc3ccccc3)CC2)c1	-2	22*	nt	91*	-6	nt	92*	76*	88*	-1
COc1cccc(COc2cc3ccccc3nc2C)c1	5	92*	35	73*	-6	1	94*	76*	103*	0
Cc1cc(S(=O)(=O)NCc2ccncc2)c(C)cc1Br	-2	104*	8	101*	-2	-1	94*	82*	111*	0
Cc1nn(C)c(C)c1CN(C)S(=O)(=O)c1ccc2ccccc2c1	-3	110*	72*	85*	-4	1	96*	86*	116*	0
CC(=O)N1CCN(C(=O)c2cc(S(=O)(=O)Nc3ccc(S(C)(=O)=O)cc3)ccc2Cl)CC1	-2	-5	-1	-11	0	0	nt	nt	nt	nt
O=C(Nc1nccs1)c1ccc(S(=O)(=O)NCC2CCCCC2)cc1	2	-7	?	58	-4	0	59	65	nt	nt
O=C(C[C@@H]1C=C[C@H](NS(=O)(=O)c2ccc(F)cc2)[C@H](CO)O1)NC1CCCCC1	nt	nt	12[16.7 µM]	nt	nt	nt	nt	nt	nt	nt
Cn1cc(CNCc2ccc(OC(F)(F)F)cc2)c(-c2ccc3c(c2)OCCO3)n1	-2	35*	-7	76*	-1	-2	90*	79*	92*	1.7*
O=C(NNc1ccnc2cc(Cl)ccc12)C1CCCCC1	0	27*	10	58	-4	-1	97*	87*	112*	0
Cc1ccc(S(=O)(=O)NCC(=O)NCc2ccncc2)cc1	2	3	nt	-5	1	-2	nt	nt	nt	nt

Screening results (PubChem)
